Laboratory results published in ChEMBL document CHEMBL1145971, “Design and synthesis of the potent, orally available, brain-penetrable arylpyrazole class of neuropeptide Y5 receptor antagonists” (J Med Chem, 2003).

How the values were obtained:
[1] = biological target: T1, Neuropeptide Y receptor type 5 (Homo sapiens, UniProt Q15761); experiment: Inhibition of [125I]PYY binding to human recombinant Neuropeptide Y receptor type 5 in LMtk-cells
T1 sequence (Q15761 whole entry): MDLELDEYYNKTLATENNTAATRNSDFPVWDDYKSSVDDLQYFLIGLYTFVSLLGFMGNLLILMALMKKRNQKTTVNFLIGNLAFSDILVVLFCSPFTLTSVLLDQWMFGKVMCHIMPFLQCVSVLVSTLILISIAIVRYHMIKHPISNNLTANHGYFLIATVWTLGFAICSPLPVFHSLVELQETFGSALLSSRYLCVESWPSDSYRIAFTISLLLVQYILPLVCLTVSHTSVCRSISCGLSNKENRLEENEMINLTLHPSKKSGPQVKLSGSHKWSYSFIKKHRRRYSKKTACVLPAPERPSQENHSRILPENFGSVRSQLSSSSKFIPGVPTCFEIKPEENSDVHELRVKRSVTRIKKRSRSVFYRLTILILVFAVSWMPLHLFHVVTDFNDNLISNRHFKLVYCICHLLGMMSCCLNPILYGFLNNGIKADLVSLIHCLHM
Summary of the method: (§1)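 Radioligand displacement used [125I]PYY on human recombinant Y5 receptors expressed in LMtk- cells. Values are mean ± SE, n = 3.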

[2] = biological target: T1, Neuropeptide Y receptor type 5; experiment: Antagonistic activity of compound was determined by its ability to inhibit NPY induced [Ca2+]i increases in CHO cells which expressed the recombinant human Neuropeptide Y receptor type 5; type: functional, cell-based
Summary of the method: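 Human recombinant Y5 receptor co-expressed with Gqi5 in CHO cells. Cells were stimulated with 100 nM NPY and inhibition of the intracellular Ca2+ rise was measured. IC50 is given as mean ± SE, n = 3.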

[3] = biological target: T1, Neuropeptide Y receptor type 5; experiment: Inhibition of [125I]PYY binding human recombinant Neuropeptide Y receptor type 5 in LMtk-cells; summary of the method: as §1
[4] = The concentration in brain was determined in SD rats at 2 hr after peroral administration of 10 mg/kg; type: ADME, organism-based; design: dose 10 mg/kg, route oral; conditions: Sprague-Dawley, rat, po
[5] = Time required for peak plasma concentration was determined for compound in SD rats when administered perorally at 10 mg/kg; type: ADME, organism-based; design: dose 10 mg/kg, route oral; conditions: Sprague-Dawley, rat, po
Summary of the method: (§2)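 Pharmacokinetics in SD rats: intravenous dose 1 mg/kg and oral dose 10 mg/kg. Parameters derived from plasma levels were t1/2, Vdss and CLtot (iv), and t1/2, Tmax, Cmax and F (po).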

Rattus norvegicus = experiment: Peak plasma concentration was determined for compound in SD rats when administered perorally at 10 mg/kg; type: ADME, organism-based; design: dose 10 mg/kg, route oral; conditions: in vivo, po; summary of the method: as §2
[6] = Half life (10 mg/kg) was determined in SD rats when administered perorally; type: ADME, organism-based; conditions: Sprague-Dawley, rat, in vivo, po; summary of the method: as §2
[7] = Bioavailability was determined for compound in SD rats when administered perorally at 10 mg/kg; type: ADME, organism-based; conditions: Sprague-Dawley, rat, in vivo, po, read-out: Fmean; summary of the method: as §2
[8] = Total body clearance was determined in SD rats when administered intravenously, at 1 mg/kg compound dosage; type: ADME, organism-based; design: dose 1 mg/kg, route intravenous; conditions: Sprague-Dawley, rat, in vivo, iv, read-out: CLtotal; summary of the method: as §2
[9] = Volume of distribution was determined in SD rats when administered intravenously, at 1 mg/kg compound dosage; type: ADME, organism-based; design: dose 1 mg/kg, route intravenous; conditions: Sprague-Dawley, rat, in vivo, iv, read-out: Vdss; summary of the method: as §2
[10] = Half life (1 mg/kg) was determined in SD rats when administered intravenously; type: ADME, organism-based; conditions: Sprague-Dawley, rat, in vivo, iv; summary of the method: as §2

Compound	Ki [1]	IC50 [3]	further results
COc1ccc(-c2cc(NC(=O)C3Cc4ccc5ccccc5c4C3)[nH]n2)cc1OC (racemic)	0.0028 µM	–	–
O=C(Nc1cc(-c2cccc(Cl)c2)n[nH]1)C1Cc2ccccc2C1	0.12 µM	–	–
CCc1cc(-c2cc(NC(=O)C3Cc4ccc5ccccc5c4C3)[nH]n2)ccn1 (stereo in doubt; (+)-7)	0.025 µM	–	IC50 [2]: 0.028 µM
O=C(Nc1cc(-c2ccccc2)[nH]n1)C1Cc2ccccc2C1	0.26 µM	–	–
CCc1cc(-c2cc(NC(=O)C3Cc4ccc5ccccc5c4C3)[nH]n2)ccn1 (racemic)	0.0073 µM	–	–
CCc1cc(-c2cc(NC(=O)C3Cc4ccc5ccccc5c4C3)[nH]n2)ccn1 (stereo in doubt; (-)-7)	0.0035 µM	–	concentration at 2 h [4]: 0.45 µM; Tmax [5]: 2 h; Cmax (Rattus norvegicus): 5 µM; half-life [6]: 1.9 h; IC50 [2]: 0.014 µM; bioavailability [7]: 70%; clearance [8]: 0.571 L/h/kg; Vd [9]: 0.62 L/kg; half-life [10]: 0.88 h
COc1ccc(-c2cc(NC(=O)C3Cc4ccccc4C3)[nH]n2)cc1OC	0.033 µM	–	–
O=C(Nc1cc(-c2ccncc2)[nH]n1)C1Cc2ccc3ccccc3c2C1 (racemic)	0.01 µM	–	–
O=C(Nc1cc(-c2ccccc2Cl)n[nH]1)C1Cc2ccccc2C1	0.45 µM	–	–
COc1ccc(-c2cc(NC(=O)C3Cc4ccccc4C3)[nH]n2)cc1	0.062 µM	–	–
CC(C)Oc1ccc(-c2cc(NC(=O)C3Cc4ccccc4C3)[nH]n2)cc1	0.092 µM	–	–

Continued, in another order:

Ki [1]	IC50 [3]	Compound	further results
–	0.047 µM	O=C(Cc1ccc2ccccc2c1)Nc1cc(-c2ccc(Cl)cc2)n[nH]1	–
–	> 1 µM	O=C(Nc1cc(-c2ccc(Cl)cc2)n[nH]1)c1ccccc1	–
0.0083 µM	–	COc1ccc(-c2cc(NC(=O)Cc3ccc4ccccc4c3)[nH]n2)cc1OC	–
–	0.803 µM	O=C(Cc1ccccc1)Nc1cc(-c2ccc(Cl)cc2)n[nH]1	–
–	> 1 µM	O=C(Nc1cc(-c2ccc(Cl)cc2)n[nH]1)c1ccc2ccccc2c1	–
–	> 1 µM	O=C(Nc1cc(-c2ccc(Cl)cc2)n[nH]1)c1ccc(-c2ccccc2)cc1	–
–	> 1 µM	O=C(Nc1cc(-c2ccc(Cl)cc2)n[nH]1)c1cccc2ccccc12	–
0.059 µM	–	O=C(Nc1cc(-c2ccc(Cl)cc2)n[nH]1)C1Cc2ccccc2C1	–
0.08 µM	–	Cc1ccc(-c2cc(NC(=O)C3Cc4ccccc4C3)[nH]n2)cc1	–
0.016 µM	0.0163 µM	O=C(O)CCc1cccc(CC(=O)Nc2cc(-c3ccc(Cl)cc3)n[nH]2)c1	–
–	0.443 µM	O=C(CCCc1ccccc1)Nc1cc(-c2ccc(Cl)cc2)n[nH]1	–
–	> 1 µM	O=C(CCc1ccccc1)Nc1cc(-c2ccc(Cl)cc2)n[nH]1	–
–	0.317 µM	O=C(Cc1cccc2ccccc12)Nc1cc(-c2ccc(Cl)cc2)n[nH]1	–
